# Test results taken from ChEMBL document CHEMBL4229470, “Synthetic molecules for disruption of the MYC protein-protein interface” (Bioorg Med Chem, 2018).
# Activity calls are given as the source filed them. The calls are words filed in the database; no cut-off is given here.
# Key:
# [1] = molecular target: Protein max (Homo sapiens) (UniProt P61244); assay: Binding affinity to His-tagged monomeric Max (unknown origin) expressed in Escherichia coli BL21 at 10 uM by Bio-FET analysis
# Method in brief: (§1)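 Bio-FET chip screening at 10 μM against monomeric MAX (mMAX), MYC-MAX and MAX-MAX dimers. Heterodimers stabilized by a disulfide through a C-terminal cysteine introduced into the MYC bHLH and MAX constructs.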
# [2] = Solubility in pH 6 MES buffer by dynamic light scattering assay; assay type: physicochemical
# Method in brief: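 Dynamic light scattering in MES, pH 6.0, with <0.1% DMSO.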
# dsDNA = assay: Binding affinity to biotin-labeled EBOX dsDNA (unknown origin) at 10 uM measured over 2.5 mins by SPR analysis; assay type: nucleic-acid assay
# Method in brief: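 SPR check of compound alone flowed over the DNA surface, without protein.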
# [3] = molecular target: Protein max (Homo sapiens) (UniProt P61244); assay: Binding affinity to His-tagged dimeric Max (unknown origin) expressed in Escherichia coli BL21 at 10 uM by Bio-FET analysis; method in brief: as §1
# [4] = molecular target: Myc proto-oncogene protein (Homo sapiens) (UniProt P01106); assay: Binding affinity to His-tagged Myc (unknown origin) expressed in Escherichia coli BL21 at 10 uM by Bio-FET analysis relative to KJ-Pyr-9
# Myc proto-oncogene protein (Homo sapiens), sequence (P01106 whole entry): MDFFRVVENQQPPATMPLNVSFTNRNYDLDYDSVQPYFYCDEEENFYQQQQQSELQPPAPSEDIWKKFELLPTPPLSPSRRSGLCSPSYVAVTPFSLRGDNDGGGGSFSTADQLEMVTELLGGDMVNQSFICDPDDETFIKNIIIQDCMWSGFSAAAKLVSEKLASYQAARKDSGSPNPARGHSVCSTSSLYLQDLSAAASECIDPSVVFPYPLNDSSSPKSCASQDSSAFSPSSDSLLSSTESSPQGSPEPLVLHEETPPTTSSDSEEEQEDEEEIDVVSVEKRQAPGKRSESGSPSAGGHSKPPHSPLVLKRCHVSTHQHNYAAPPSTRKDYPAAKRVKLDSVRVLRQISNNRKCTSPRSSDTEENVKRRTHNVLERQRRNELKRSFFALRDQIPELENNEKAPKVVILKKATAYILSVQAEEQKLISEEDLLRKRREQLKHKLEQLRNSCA
# Method in brief: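 His-tagged MYC bHLH construct immobilized on a Bio-FET chip. Compounds at 10 μM in 3% DMSO in MES buffer; chip response at 10 μM normalized to a 10 μM reference ligand (saturating, maximal signal) run on each chip.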
# c-Myc/Max (Homo sapiens) [5] = molecular target: T1, c-Myc/Max (Homo sapiens) (UniProt P01106+P61244); assay: Binding affinity to His-tagged Myc/Max (unknown origin) expressed in Escherichia coli BL21 at 10 uM by Bio-FET analysis; method in brief: as §1
# c-Myc/Max (Homo sapiens) [6] = molecular target: T1, c-Myc/Max (Homo sapiens); assay: Inhibition of biotin-labeled EBOX dsDNA binding to Myc-Max (unknown origin) at 10 uM preincubated for 15 mins followed by test compound-protein mixture addition to biotin-labeled EBOX dsDNA immobilized chip measured over 2.5 mins by SPR analysis; assay type: protein-complex assay
# Method in brief: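 SPR. Disulfide-stabilized MYC-MAX dimer incubated with compound at 10 μM, then flowed over a DNA chip surface; sensorgram perturbation compared with vehicle control.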
# [7] = Drug metabolism in rat liver microsomes assessed as oxidized furan ion formation by measuring parent compound remaining at 5 uM after 3 mins by LC-MS analysis; assay type: ADME, microsome; settings: 0.05 h
# Method in brief: (§2)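 Compounds incubated with rat liver microsomes at 37 °C for the indicated times; mass analysis monitoring the oxidized furan ion; recovery calculated from the AUC of the extracted ion.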
# [8] = Clearance in C57Bl6 mouse at 10 mg/kg, iv by LC-MS analysis; assay type: ADME, organism-based; settings: in vivo
# Method in brief: (§3)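 Pharmacokinetic parameters determined in C57Bl6 mice.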
# Mus musculus = assay: AUMC (0 to infinity) in C57Bl6 mouse at 10 mg/kg, iv by LC-MS analysis; assay type: ADME, organism-based; settings: in vivo; method in brief: as §3
# [9] = Drug metabolism in rat liver microsomes assessed as oxidized furan ion formation by measuring parent compound remaining at 5 uM after 7 mins by LC-MS analysis; assay type: ADME, microsome; method in brief: as §2
# [10] = Drug metabolism in rat liver microsomes assessed as oxidized furan ion formation by measuring parent compound remaining at 5 uM after 45 mins by LC-MS analysis; assay type: ADME, microsome; settings: 0.75 h; method in brief: as §2
# [11] = Drug metabolism in rat liver microsomes assessed as oxidized furan ion formation by measuring parent compound remaining at 5 uM after 15 mins by LC-MS analysis; assay type: ADME, microsome; settings: 0.25 h; method in brief: as §2
# [12] = Drug metabolism in rat liver microsomes assessed as oxidized furan ion formation by measuring parent compound remaining at 5 uM after 25 mins by LC-MS analysis; assay type: ADME, microsome; method in brief: as §2
# [13] = AUC (0 to infinity) in C57Bl6 mouse at 10 mg/kg, iv by LC-MS analysis; assay type: ADME, organism-based; design: dose 10 mg/kg, route intravenous, time infinity; settings: in vivo; method in brief: as §3
# [14] = MRT in C57Bl6 mouse at 10 mg/kg, iv by LC-MS analysis; assay type: ADME, organism-based; settings: in vivo; method in brief: as §3
# Rattus norvegicus = assay: AUMC (0 to infinity) in rat at 1 mg/kg, iv; assay type: ADME, organism-based; settings: in vivo
# [15] = Volume of distribution at steady state in C57Bl6 mouse at 10 mg/kg, iv by LC-MS analysis; assay type: ADME, organism-based; settings: in vivo; method in brief: as §3
# [16] = Terminal half life in rat at 1 mg/kg, iv; assay type: ADME, organism-based; settings: in vivo, read-out: beta t1/2 (converted)
# [17] = Clearance in rat at 1 mg/kg, iv; assay type: ADME, organism-based; settings: in vivo
# [18] = AUC (0 to infinity) in rat at 1 mg/kg, iv; assay type: ADME, organism-based; design: dose 1 mg/kg, time infinity, route intravenous; settings: in vivo
# [19] = Terminal half life in C57Bl6 mouse at 10 mg/kg, iv by LC-MS analysis; assay type: ADME, organism-based; settings: in vivo, read-out: beta t1/2 (converted); method in brief: as §3
# [20] = MRT in rat at 1 mg/kg, iv; assay type: ADME, organism-based; settings: in vivo
# Protein max (Homo sapiens), sequence (P61244 whole entry): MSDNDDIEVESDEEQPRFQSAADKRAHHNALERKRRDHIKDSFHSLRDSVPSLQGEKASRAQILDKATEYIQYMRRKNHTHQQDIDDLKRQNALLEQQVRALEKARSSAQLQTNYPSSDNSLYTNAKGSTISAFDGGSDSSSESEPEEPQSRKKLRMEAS
Compound,Activity [1],solubility [2],Activity (dsDNA),Activity [3],Activity [4],Activity (c-Myc/Max (Homo sapiens) [5]),inhibition (c-Myc/Max (Homo sapiens) [6]),other results
COc1ccc(-c2cc(-c3ccc(C(N)=O)cc3)nc(-c3ccccc3)n2)cc1,inactive,< 1 µM,inactive,inactive,0%,inactive,inactive,–
Cn1ccnc1-c1cc(-c2ccc(C(N)=O)cc2)cc(-c2ccc(C#N)cc2)n1,inactive,8 µM,inactive,inactive,41%,inactive,Active,–
N#Cc1ccc(-c2cc(-c3ccc(C(N)=O)cc3)nc(-c3ccco3)n2)cc1,inactive,8 µM,inactive,inactive,66%,inactive,Active,–
Cn1nncc1-c1cc(-c2ccc(C(N)=O)cc2)cc(-c2ccc(C#N)cc2)n1,inactive,32 µM,inactive,inactive,55%,inactive,Active,–
N#Cc1ccc(-c2cc(-c3ccc(C(=O)NN)cc3)cc(-c3ccco3)n2)cc1,inactive,500 µM,inactive,inactive,0%,inactive,inactive,–
N#Cc1ccc(-c2cc(-c3ccc(C(N)=O)cc3)nc(-c3cc[n+]([O-])cc3)n2)cc1,inactive,25 µM,inactive,inactive,0%,inactive,inactive,–
N#Cc1ccc(-c2cc(-c3ccc(C(N)=O)cc3)cc(-c3cncs3)n2)cc1,inactive,64 µM,inactive,inactive,79%,inactive,Active,–
c1coc(-c2cc(-c3nccs3)cc(-c3ccc(-c4nccs4)cc3)n2)c1,inactive,< 1 µM,inactive,inactive,188%,inactive,Active,–
CS(=O)(=O)NC(=O)c1ccc(-c2cc(-c3ccc(C#N)cc3)nc(-c3ccco3)c2)cc1,inactive,32 µM,inactive,inactive,76%,inactive,Active,–
NC(=O)c1ccc(-c2cc(-c3ccc(-c4nccs4)cc3)nc(-c3ccco3)c2)cc1,inactive,–,inactive,inactive,97%,inactive,Active,Stability [7]: 84.31%; clearance [8]: 3.8 mL/min/kg; AUMC (Mus musculus): 190000 ng·h/mL; Stability [9]: 80.8%; Stability [10]: 62.23%; Stability [11]: 74.39%; Stability [12]: 67.5%; AUC(0-inf) [13]: 44000 ng·h/mL; MRT [14]: 4.3 h
N#Cc1ccc(-c2cc(-c3ccc(-c4nnn[nH]4)cc3)cc(-c3ccco3)n2)cc1,inactive,18 µM,inactive,inactive,92%,inactive,Active,–
N#Cc1ccc(-c2cc(-c3ccc(C(N)=O)cc3)cc(-c3cccc(F)c3)n2)cc1,inactive,2 µM,inactive,inactive,0%,inactive,inactive,–
N#Cc1ccc(-c2cc(-c3ccc(C(N)=O)cc3)cc(-c3ccco3)n2)cc1,inactive,10 µM,inactive,inactive,106%,inactive,Active,–
NC(=O)c1ccc(-c2cc(-c3ccc([N+](=O)[O-])cc3)nc(-c3ccco3)c2)cc1,inactive,8 µM,inactive,inactive,–,–,–,Stability [7]: 49.69%; clearance [8]: 115 mL/min/kg; AUMC (Rattus norvegicus): 427 ng·h/mL; Vd [15]: 6.44 L/kg; half-life [16]: 1.6 h; clearance [17]: 65 mL/min/kg; AUC(0-inf) [18]: 258 ng·h/mL; AUMC (Mus musculus): 1360 ng·h/mL; half-life [19]: 1 h; Stability [9]: 31.47%; MRT [20]: 1.7 h; Stability [10]: 22%; Stability [11]: 25.88%; Stability [12]: 20.91%; AUC(0-inf) [13]: 1450 ng·h/mL; MRT [14]: 0.94 h
CNC(=O)c1ccc(-c2cc(-c3ccc(C#N)cc3)nc(-c3ccco3)c2)cc1,inactive,25 µM,inactive,inactive,3.2%,inactive,Active,–
NC(=O)c1ccc(-c2cc(-c3ccc(-c4cnco4)cc3)nc(-c3ccco3)c2)cc1,inactive,15 µM,inactive,inactive,154%,inactive,Active,–
N#Cc1ccc(-c2cc(-c3ccc(C(N)=O)cc3)cc(-c3cnco3)n2)cc1,inactive,250 µM,inactive,inactive,0%,inactive,inactive,–
